High-throughput results deposited in PubChem BioAssay by Johns Hopkins Ion Channel Center.
Only some compounds are listed: those with a hit (about 2.9% of all), similar ones and a draw of the others.
TRPC6 activator = activators of mouse TRPC6 channel; Q61143; HEK293-TRPC6 membrane potential dye fluorescence; hits give high values; B-score at 10 µM; 310,000 compounds, 0.13% hits; AID 2550;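 active = B-score of the integrated fluorescence ratio above library mean plus 3 SD, and starting fluorescence ratio within library mean plus 5 SD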;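 note: higher score means more depolarization so channel activation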
TRPC4 block = inhibitors of mouse TRPC4 channel; Q9QUQ5; HEK293 TRPC4beta/mu-opioid, DAMGO-evoked Fluo4 calcium flux; hits give low values; B-score at 10 µM; 300,000 compounds, 0.39% hits; AID 2247;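 active = B-score over 3 SD under the library average, no early fluorescence shift, positive overall ratio signal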
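Assay system: HEK293 cells with stable TRPC4beta plus mu-opioid receptor expression. Dosing: single dose. Measured by: Fluo4 Ca2+ flux fluorescence. Also added: DAMGO in two steps, submaximal then maximal. Read-out: B score from integrated Fluo4 fluorescence ratio.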
TRPC6 inh = blocks the mouse TRPC6 cation channel | 310,000 compounds, 1.1% hits | HEK293-TRPC6, membrane potential dye, ACh-evoked depolarization; hits give low values | B-score at 10 µM;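 active = B-score under library mean minus 3 SD, initial fluorescence not abnormally high, positive integrated signal ratio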;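 note: B-score derived from integrated fluorescence ratio over the kinetic read; more negative B-score means stronger inhibition of depolarization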
TRPC4 potent = TRPC4 (mouse) allosteric potentiation | Q9QUQ5 | HEK293 TRPC4beta/mu-opioid, DAMGO EC20, Fluo-4 Ca2+ flux; hits give high values | B-score at 10 µM | 310,000 compounds, 0.42% hits | AID 2227;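 active = B-score of calcium response area above 5 SD of library B-scores, with initial fluorescence ratio within 5 SD of library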
Kir21 block = blocks the mouse Kir2.1 inward-rectifier potassium channel; P35561; HEK293-Kir2.1, FluxOR thallium flux fluorescence; hits give low values; B-score at 10 µM; 310,000 compounds, 0.85% hits; AID 1672;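 active = fluorescence ratio B-score at or below minus 3 SD of library scores, with starting-brightness B-score within 2 SD, cut at about -4.2 in these data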;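 note: channel flux triggered by added potassium and thallium sulfate stimulus; B-score of peak minus minimum fluorescence over baseline after thallium stimulus; more negative B-score means stronger Kir2.1 block with less thallium influx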
TRPC4 agonist = opens the mouse TRPC4 cation channel. AID 2237. 310,000 compounds, 0.49% hits. HEK293 TRPC4beta/mu-opioid, Fluo4 calcium fluorescence; hits give high values. Q9QUQ5. B-score at 10 µM;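 active = B-score above 5 SD of library B-scores, and initial fluorescence ratio not above library mean plus 5 SD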;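 note: positive B-score marks a calcium rise read as TRPC4 activation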
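Technique: kinetic Fluo4 calcium fluorescence; Test system: TRPC4beta and mu-opioid receptor HEK293 stable cells; Measure: B-scored integrated calcium fluorescence ratio; Benchmarks: low control buffer alone, high control maximal DAMGO; Schedule: 45 min room-temperature Fluo4 loading, 110 s read.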
Large screens that a line does not name were inactive.

CCOC(=O)c1cc2[nH]c3ccccc3c2[n+](-c2ccc([N+](=O)[O-])cc2)c1N	none
NC(=NC(=O)c1ccc(Cl)cc1)N1N=CCC1c1ccccc1 (centres undefined)	none
COc1ccc(OC)c(-c2cc(C3CCN(c4cc(Cl)nc(N)n4)CC3)[nH]n2)c1	TRPC4 potent 12
Cc1cc(C)c(C)c(S(=O)(=O)NCC(=O)O)c1C	none
Cc1[nH]nc(-c2ccc(OCc3cnn(-c4ccccc4)c3)cc2O)c1Oc1ccc(F)cc1	none
CCCn1nnc(NC(=O)c2cc(Br)cc(Br)c2OC)n1	none
CC(C)(C)NC(=O)C(c1ccc(F)cc1)N(CC1CCCO1)C(=O)CCC(=O)Nc1ccccn1 (centres undefined)	none
NCCOc1ccccc1-c1ccccc1	none
O=C(CSc1ccccn1)N1CCN(C(=O)CSc2ccccn2)CC1	none
COC(=O)C1=C(C)N(C)C(=O)NC1c1ccsc1 (centres undefined)	none
CC1CCc2c(sc(/N=C/N(C)C)c2C#N)C1 (centres undefined)	TRPC4 block -6
COc1ccc(NC(=O)C(=O)N/N=C/c2cccnc2)cc1	none
COc1cc2c(cc1OC)C(C)N(C(=O)C(NC(=O)c1ccccc1)C(C)C)CC2 (centres undefined)	TRPC4 agonist 96
Cc1ccc(NC(=O)CNC(=O)c2sc3ccccc3c2Cl)nc1	none
CC(C)Cn1c(C(C)NC(=O)Cc2ccccc2)nc2ccccc21 (centres undefined)	none
O=C(CSc1nncn1-c1cccnc1)Nc1ccccc1[N+](=O)[O-]	none
Cn1ccc(CC(=O)N2CCC(N3CCC(C(=O)N4CCCC4)CC3)CC2)c1	none
CC(=O)c1cccc(NC(=S)NC(=O)c2ccccc2Cl)c1	none
Cc1nnc(N(Cc2ccccc2)C(=O)c2cnccn2)s1	none
CN(Cc1nc(-c2ccc3c(c2)OCO3)no1)CC1(N2CCOCC2)CCCCC1	TRPC4 potent 35
O=C(CN1C(=O)S/C(=C\c2ccccc2F)C1=O)NC1CCS(=O)(=O)C1 (centres undefined)	none
CC(C(=O)NCCCc1ccccc1)n1cccc1C(=O)c1ccccc1 (centres undefined)	Kir21 block -6.4
Cc1onc(-c2ccccc2)c1C(=O)NNC(=S)NC(=O)/C=C/c1cccs1	TRPC4 agonist 52
COc1ccc(S(=O)(=O)NCCSCc2ccco2)cc1C	none
CC(=O)N1CCCc2cc(S(=O)(=O)N3CCCC(C(=O)N4CCN(c5cc(C)ccc5C)CC4)C3)ccc21 (centres undefined)	none
Cc1ccc(S(=O)(=O)Nc2cccc(C(=O)NCC(c3ccccc3)N(C)C)c2)cc1F (centres undefined)	TRPC4 block -10, TRPC4 agonist 66
O=C1OC(N2CCN(C/C=C/c3ccccc3)CC2)c2ccccc21 (centres undefined)	TRPC4 agonist 83
O=C(c1cc(-c2ccccc2Cl)nc2ccccc12)N1CCOCC1	none
CCCN1CCN(CCCNC(=O)c2cc3c(s2)-c2c(C)cccc2OC3)CC1	none
CC(C)C[C@H](N)c1nnc(S(=O)(=O)Cc2cccc(F)c2)o1	Kir21 block -7.9
CCCc1nc2ccccc2n1CCc1ccccc1	Kir21 block -6.3
Cc1ccc(-n2nnnc2SCC(=O)N2CCCCC2)cc1	none
O=C1C=CC(=O)N1CCNc1ncc(C(F)(F)F)cc1Cl	Kir21 block -5.7
Nc1nnc(CCN2C(=O)CSC2=O)s1	none
COc1cc(O)c(C(CCN2CCCC(C)C2)c2ccc3c(c2)OCO3)c(OC)c1 (centres undefined)	none
COc1ccc(CN2CC(C(=O)NCCCN3CCCCCC3)CC2=O)cc1 (centres undefined)	none
Cc1nc2c(C(=O)NCc3ccco3)cnn2c(C)c1Cc1ccc(F)cc1Cl	none
CC1CCc2ccc(F)cc2N1S(=O)(=O)c1cccs1 (centres undefined)	none
CN1CCC(Oc2ccccc2Sc2ccc(C(F)(F)F)cc2)CC1	Kir21 block -11
Cc1ccc2nc3c(cc(C(=O)NCc4ccco4)c(=N)n3Cc3ccco3)c(=O)n2c1	none
Cc1cccc(-c2nnc(SCc3nc4ccccc4[nH]3)n2Cc2ccco2)c1	TRPC4 block -7
Cc1cc(=O)[nH]c(SCC(=O)Nc2nc3ccccc3s2)n1	none
CCOC(=O)N1CCN(C(=S)NC(C)(C)C)CC1	none
Cc1ccc(NC(=O)CNc2ccccc2CN(C)C2CCCCC2)cc1	TRPC4 block -6
O=C(Nc1cnn(C23CC4CC(CC(C4)C2)C3)c1)c1cnn2cccnc12	TRPC4 potent 73
CN(C)S(=O)(=O)N1CCC(CCCC2CCN(S(=O)(=O)N(C)C)CC2)CC1	TRPC4 potent 23
CCCN(CCC)CCCNS(=O)(=O)c1cc(Br)cc2c1N(C(C)=O)CC2	TRPC4 agonist 62
COc1cc(/C=C(\NC(=O)c2ccccc2)C(=O)NC(C(=O)O)c2ccccc2)cc(OC)c1OC (centres undefined)	none
C=CCc1cc(Cl)ccc1OCCOCCNCCOC	Kir21 block -5.9
COc1cc(CNC(C)c2ccccc2)cc(Br)c1OCc1ccccc1 (centres undefined)	none
c1ccc(Cn2nnnc2C(c2cccnc2)N2CCN(C3CCCCC3)CC2)cc1 (centres undefined)	TRPC4 agonist 103
Clc1cccc(Cl)c1C1Nc2cccc3cccc(c23)N1	TRPC6 inh -5.48
O=[N+]([O-])c1cc(-c2csc(NC(CO)c3nc4ccccc4n3CCOCCO)n2)ccc1Cl (centres undefined)	none
COc1cc(C2(c3ccc(O)c(OC)c3)C(=O)Nc3c(C)cc(Br)cc32)ccc1O	TRPC4 potent 27
OCCNCCCOc1ccc(Cl)cc1Br	none
O=[N+]([O-])c1ccc(NC(=S)N2CCc3ccccc3C2)cc1	TRPC4 block -6
O=C(NNC(=O)c1sc2ccccc2c1Cl)Nc1ccc(Cl)cc1	none
COc1ccc(C[C@H]2CN3C(=NC[C@@H]3C(C)C)N2CCNC(=O)CCC2CCCCC2)cc1	Kir21 block -6.3
CCOc1ccccc1NC(=O)C(NCC1CCCCC1)c1ccccc1 (centres undefined)	none
C=CCn1c(CCNC(=O)c2ccco2)nc2ccccc21	TRPC4 agonist 168
COc1cc(C)c(S(=O)(=O)N2CCCC2)cc1C	none
Cc1cc(-c2sccc2C)nc(-n2cccc2)n1	TRPC4 block -6
CC1=C(C(=O)OCCc2ccccc2)C(c2ccsc2)NC(=O)N1C (centres undefined)	Kir21 block -5.6
CN(C)CCNC(=O)c1ccc(COc2ccc(Cl)cc2Cl)cc1	Kir21 block -4.85
COc1cc(CNCc2cccc3ccccc23)cc(OC)c1	Kir21 block -4.7
CN1C=CC=C/C1=C1\SC(=S)N(N)C1=O	none
COCCN(C(=O)CSc1nc2ccc(Cl)cc2[nH]1)c1c(N)n(Cc2ccccc2)c(=O)[nH]c1=O	TRPC4 block -5
C=CCOC(=O)C1=C[C@H](c2ccc(C(F)(F)F)cc2)[C@@H](CCCO)[C@H](OCC)O1	TRPC4 block -5
